# A selection: hits, their analogues and other compounds. The true share with any hit is near 4.3%.
# OX1R antag-1: blocks the human orexin 1 receptor; OX1R-expressing cells, FRET antagonist read-out; inhibition, % at 6.6 µM; 330,000 tested, 1.8% active; AID 485270; in the data active = inhibition mostly above about 38%, no sharp cut-off; inactive = mostly below about 40%;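 note: 0% = agonist challenge alone and 100% = reference antagonist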
# GalR3 antagonist: blocks the human galanin receptor 3. HEK293 GalR3-CNG cAMP membrane potential fluorescence; galR3 body fused to GalR1 C-terminus. AID 651719. inhibition, % at 3 µM. 360,000 tested, 0.44% active. O60755;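 active = inhibition above the screen-wide average plus 3 SD, cut at about 13% in these data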;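 note: forskolin and galanin both at EC90 stimulate the cells; cAMP rise reported by CNG channel membrane potential dye signal; 0% = forskolin plus galanin with DMSO and 100% = forskolin alone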
# Target sequence (O60755 1-299 limits assumed): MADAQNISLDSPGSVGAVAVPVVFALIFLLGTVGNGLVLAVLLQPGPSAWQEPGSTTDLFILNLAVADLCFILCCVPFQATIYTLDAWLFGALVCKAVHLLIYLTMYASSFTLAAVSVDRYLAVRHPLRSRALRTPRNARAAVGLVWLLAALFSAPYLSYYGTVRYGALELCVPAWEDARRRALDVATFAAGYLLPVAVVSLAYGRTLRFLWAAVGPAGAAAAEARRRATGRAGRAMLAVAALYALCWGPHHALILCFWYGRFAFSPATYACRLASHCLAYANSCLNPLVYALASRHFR
# CHO parental Ca: counter-screen: ATP calcium response change in parental CHO cells; parental CHO-K1, ATP-induced calcium, Fluo-8 fluorescence; inhibition, % at 5.6 µM; 330,000 tested, 0.63% active;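 active = inhibition above that plate's mean sample inhibition plus 3 SD, cut at about 26% in these data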;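 note: 0% = ATP-challenged DMSO wells and 100% = DMSO wells without ATP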
#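 Measured by: calcium-sensitive Fluo-8 fluorescence / Test system: CHO parental line / Controls: ATP-challenged DMSO wells low, unchallenged DMSO wells high / Measure: % inhibition / Compound: single nominal dose of 5.6 µM per compound / Replicates: single well per compound, no replicates / Reagent: ATP as calcium-mobilizing challenge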
# TAAR1 antagonist: human TAAR1 antagonism. CHO RD-HGA16 TAAR1, Fluo-8 calcium fluorescence, antagonist. Q96RJ0. 360,000 tested, 1.5% active. inhibition, % at 3 µM;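 active = inhibition above a per-plate cutoff, the mean inhibition of test compounds on that plate plus 3 SD, cut at about 49% in these data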;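 note: 0% = DMSO plus EC80 beta-PEA response and 100% = DMSO alone without agonist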
# Target sequence (Q96RJ0 whole entry, looked up): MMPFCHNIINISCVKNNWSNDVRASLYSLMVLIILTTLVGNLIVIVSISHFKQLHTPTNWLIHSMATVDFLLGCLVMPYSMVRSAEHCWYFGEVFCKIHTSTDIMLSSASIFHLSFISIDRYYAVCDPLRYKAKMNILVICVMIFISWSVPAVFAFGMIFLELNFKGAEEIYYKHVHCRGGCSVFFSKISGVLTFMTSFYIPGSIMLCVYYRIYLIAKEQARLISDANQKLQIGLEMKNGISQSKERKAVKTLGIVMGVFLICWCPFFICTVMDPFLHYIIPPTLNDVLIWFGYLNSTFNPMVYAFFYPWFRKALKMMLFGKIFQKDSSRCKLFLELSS
#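 test system = CHO RD-HGA16 cells bearing hTAAR1 | replication = singlicate | controls = DMSO-only wells and EC80 β-PEA-stimulated wells | reagent = EC80 β-phenethylamine stimulus | read-out basis = percent inhibition of PEA-evoked calcium signal, max/basal emission ratio | schedule = seeding 17-24 h prior, 75-min 37 °C, 30-min RT dye loading | signal = kinetic Fluo-8 calcium fluorescence measurement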
# TAAR1 ag: agonists of human TAAR1; CHO RD-HGA16 TAAR1, Fluo-8 calcium fluorescence; vehicle wells 0%, saturating PEA agonist 100%; Q96RJ0; activation, % at 3 µM; 360,000 tested, 0.99% active; AID 624467;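 active = activation above the mean activation of all test compounds in the run plus 3 SD, cut at about 38% in these data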
#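 test system = CHO RD-HGA16 cells carrying human TAAR1 plus Gα16 | schedule = 17-24 h seeding, 75 min 37 °C dye, 30 min RT | compound dosing = 3 µM single concentration | control set = DMSO and PEA EC100 | replicates = n 1 | signal = Fluo-8 fluorescence, 5 s baseline then 140 s kinetic read | measure = percent activation vs PEA EC100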
# OX1R antag-2: antagonists of human orexin 1 receptor | 330,000 tested, 0.43% active | O43613 | inhibition, % at 5 µM | CHO/OX1R cells, Fluo-8 calcium fluorescence, orexin A;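 active = inhibition above its plate's threshold, mean inhibition of all tested compounds on the plate plus 3 SD, cut at about 37% in these data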;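 note: 0% = orexin A challenge wells and 100% = SB-334867-A antagonist wells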
# TAAR1 ag confirm: human TAAR1 agonism, confirmed. shares compounds with TAAR1 ag. CHO RD-HGA16 TAAR1, Fluo-8 calcium fluorescence; scaled: DMSO 0%, maximal phenethylamine 100%. activation, % at 3 µM. 2,400 tested, 82% active;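 active = activation above a cutoff set at the run's mean compound activation plus 3 SD, cut at about 39% in these data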
# Ga16 nonsel ag: nonselective agonist in parental cells, TAAR1 agonist counter-screen | shares compounds with TAAR1 ag | CHO-Ga16 parental, Fluo-8 calcium fluorescence; normalized to maximal ATP response, DMSO zero | activation, % at 3 µM | 2,400 tested, 50% active;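 active = activation above the run cutoff, the mean activation over all tested wells plus 3 SD, cut at about 12% in these data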;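 note: 0% = DMSO wells and 100% = maximal ATP response on the peak over basal ratio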
# TAAR1 desens: TAAR1 response desensitization, agonist counter-screen; 2,400 tested, 46% active; AID 651951; inhibition, % at 3 µM; CHO RD-HGA16 hTAAR1, Fluo-8 calcium, beta-PEA response inhibition; shares compounds with TAAR1 ag;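 active = inhibition above the run cutoff, the mean inhibition of all test compounds plus 3 SD, cut at about 49% in these data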;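 note: beta-PEA stimulus applied at its EC80; loss of beta-PEA calcium signal after compound pretreatment read as receptor desensitization; 0% = DMSO with beta-PEA at EC80 and 100% = DMSO alone without agonist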
# Ga16 nonsel ant: counter-screen for TAAR1 agonists: nonselective Ga16 antagonists | CHO-Ga16 ATP-induced calcium, Fluo-8 fluorescence | inhibition, % at 3 µM | shares compounds with TAAR1 ag | 2,400 tested, 39% active;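 active = inhibition above the plate's mean compound inhibition plus 3 SD, computed per plate, cut at about 22% in these data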;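 note: 0% = EC80 ATP with DMSO and 100% = DMSO wells without ATP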
# The depositor's hits bear a star; x = not tested or not shown.
SMILES,OX1R antag-1,GalR3 antagonist,CHO parental Ca,TAAR1 antagonist,TAAR1 ag,OX1R antag-2,TAAR1 ag confirm,Ga16 nonsel ag,TAAR1 desens,Ga16 nonsel ant
O=C(c1ccc([N+](=O)[O-])cc1)N1CCc2ccccc2C1,12,-5,4,7,0,4,x,x,x,x
O=C(Nc1ccc(Cl)cc1)OC[C@@H]1CSCCS(=O)(=O)N1,x,0,x,22,10,x,x,x,x,x
CCOc1ccc(-c2c(C(=O)N/N=C/c3ccc(OC(C)C)cc3)nnn2-c2nonc2N)cc1,56,-1,-19,6,116*,-29,118*,75*,46,37*
Nc1nc(SCC(=O)N2CCc3ccccc3C2)[nH]c(=O)c1-c1ccccc1,9,-2,-6,90*,92*,2,107*,22*,95*,-4
COc1ccc(S(=O)(=O)N(Cc2ccccc2)Cc2nc3ccccc3c(=O)[nH]2)cc1,18,4,-26,30,12,-17,x,x,x,x
Cc1cc(=O)[nH]c(SCC(=O)NCCc2ccccc2)n1,9,-6,-5,x,x,-18,x,3,x,13
Cc1ccc(Nc2cc(C)nc(NCc3ccccc3)n2)cc1,7,-10,15,2,56*,-20,88*,42*,45,27*
O=C(OCn1ncc(Cl)c(Cl)c1=O)c1ccccc1Cl,15,-2,17,12,18,-4,x,x,x,x
Cc1c(CN2CCCC(C)C2)c(O)n(CCO)c(=O)c1C#N (configuration not stated),9,2,1,x,x,-11,x,1,x,8
COc1ccc(Cc2nnc(SCC(=O)N3CCc4ccccc4C3)o2)cc1,0,-5,-16,-1,55*,-21,75*,2,12,10
Oc1ccc(C=NCCc2ccccc2)cc1,-5,-6,4,x,x,0,x,0,x,-4
Fc1ccc(-c2csc3[n+]2CCS3)cc1,20,-4,-33,-17,4,-24,x,x,x,x
CN1CCN(C(c2ccc(Cl)cc2)c2cc(Cl)c3cccnc3c2O)CC1 (configuration not stated),35,-6,6,-1,69*,5,118*,67*,49*,20
C[C@H](O)[C@@H]1C(=O)N2CCc3c([nH]c4c(-c5ccccc5)cccc34)[C@@H]2C[C@@H]1N(C)C(=O)NC1CCCCC1,x,-7,x,-2,2,x,x,x,x,x
O=C(N/N=C\c1c(O)ccc2ccccc12)c1cncc(Br)c1,73*,-3,67*,59*,121*,63*,72*,90*,52*,58*
CC(=O)c1ccccc1NC(=O)COc1ccc(N(C)S(=O)(=O)c2ccc(C)c(C)c2)cc1,18,-2,-9,41,0,2,x,x,x,x
COc1cc(C=C(C#N)c2ccc([N+](=O)[O-])cc2)ccc1O,x,-1,x,12,2,x,x,x,x,x
O=S(=O)(c1ccc(F)c(F)c1)N1CCCCCCC1,x,-6,x,0,4,x,x,x,x,x
O=C(NCc1ccc(Cl)nc1)c1csc([C@@H]2C[C@H](O)[C@@H](CO)O2)n1,x,-3,x,-9,1,x,x,x,x,x
Cc1sc(NC(=O)C2CCCCC2C(=O)O)c(C(N)=O)c1-c1ccc(C(C)(C)C)cc1 (configuration not stated),43,-1,-5,46,67*,-18,43*,20*,40,13
CCc1ccccc1NC(=O)N1CCc2ccccc2C1,x,-4,x,55*,80*,x,96*,4,82*,2
O=C(CCc1nc(-c2ccccc2Cl)no1)NCCc1ccccc1,15,-8,-13,-9,58*,-23,68*,2,43,11
Cc1cccc(-c2cc3nc(C)cc(NCCCN(C)C)n3n2)c1,9,-3,-15,-11,4,-19,x,x,x,x
COc1ccc(/C=C/c2cc[n+](C(=O)Cc3ccccc3)cc2)cc1,73*,-6,-1,-8,47*,-10,70*,3,30,9
O=C(c1cc(-c2ccc(O)cc2)on1)N1CCc2ccccc2C1,13,1,18,33,72*,7,91*,17*,67*,11
SMILES,OX1R antag-1,GalR3 antagonist,CHO parental Ca,TAAR1 antagonist,TAAR1 ag,OX1R antag-2,TAAR1 ag confirm,Ga16 nonsel ag,TAAR1 desens,Ga16 nonsel ant
CCNC(=O)O[C@@H]1C=C[C@@H](C#Cc2ccc(C(C)(C)C)cc2)O[C@@H]1COC(C)=O,x,-7,x,2,0,x,x,x,x,x
OC(c1ccccc1)(c1ccccc1)C1CCN(CCCOc2ccc(-c3ccncc3)cc2)CC1,x,-8,x,53*,42*,x,46*,27*,54*,36*
CCOC(=O)c1c(NC(=O)CN2C(=O)NC(C)(c3ccc(OC(F)F)cc3)C2=O)sc(C)c1C (configuration not stated),-5,-1,30,53*,87*,26,98*,42*,86*,51*
COc1ccc(N(CC(=O)Nc2cccc(N(C)S(C)(=O)=O)c2)S(=O)(=O)c2ccc(F)cc2)cc1,32,-7,-1,27,15,4,x,x,x,x
Cc1cccc(OCC(=O)N2CCc3ccccc3C2)c1,4,-3,-3,18,55*,-19,69*,2,24,6
CCCC1=NN2C(=N)/C(=C\c3cc(C)n(Cc4ccccc4)c3C)C(=O)N=C2S1,11,-5,86*,101*,117*,104*,111*,96*,106*,100*
Nc1nc(N)c2ncc(C(=O)CCc3ccccc3)nc2n1,36,0,-17,-7,16,-23,x,x,x,x
COc1ccc(N2C(=O)c3n[nH]c(C(C)C)c3C2c2ccccc2)cc1 (configuration not stated),x,-7,x,-34,-1,x,x,x,x,x
